Data from article PMC5463557 (Journal of medicinal chemistry, 2017).
Entries after “also recorded” stand apart in the source; their conditions may differ.

Assays:
human wild-type CFTR [1] = target: T1, human wild-type CFTR (Homo sapiens, UniProt P13569); experiment: Fluorescence plate reader assay of CFTR function; assay type: cell-based; conditions: for CFTR activation activity (in words): plate reader assay, structure-activity discussion
In short: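 FRT cells stably coexpressing human wild-type CFTR and YFP-H148Q, grown near-confluent in 96-well plates. Washed with PBS, then 10 min in PBS with test compound plus 125 nM forskolin. YFP fluorescence read in single wells for 2 s baseline and 12 s after adding iodide solution (final 140 mM). Iodide influx rates give concentration–response curves; EC50 reported as mean ± SEM.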

human wild-type CFTR [2] = target: T1, human wild-type CFTR; experiment: Short-circuit current measurement in CFTR-expressing FRT cells; assay type: cell-based; conditions: data not shown
cytoplasmic calcium = experiment: Cytoplasmic calcium by Fluo-4 fluorescence in FRT cells; assay type: cell-based, rat; conditions: 10 μM, 5 min pretreatment, 100 μM ATP
[3] = In vitro hepatic microsomal metabolic stability; assay type: in vitro ADME, human; conditions: 60 min, hepatic microsomes, NADPH, 5 μM
[4] = tested on: calcium-activated chloride channels in HT-29 cells; experiment: Non-TMEM16A CaCC activity in HT-29 cells expressing YFP; assay type: cell-based; conditions: 10 μM
In short: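 HT-29 cells expressing YFP used for non-TMEM16A calcium-activated chloride channel activity, with test compound at 10 μM. Iodide influx rate computed from YFP fluorescence.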

cellular cAMP level = experiment: Cellular cAMP in FRT cells; assay type: cell-based, rat; conditions: 10 μM, 10 min, without or with 90 nM forskolin
TMEM16A = target: T2, TMEM16A (Homo sapiens, UniProt Q5XXA6); experiment: TMEM16A activity in FRT cells expressing YFP; assay type: cell-based; conditions: 10 μM
T2 sequence (Q5XXA6 1-986): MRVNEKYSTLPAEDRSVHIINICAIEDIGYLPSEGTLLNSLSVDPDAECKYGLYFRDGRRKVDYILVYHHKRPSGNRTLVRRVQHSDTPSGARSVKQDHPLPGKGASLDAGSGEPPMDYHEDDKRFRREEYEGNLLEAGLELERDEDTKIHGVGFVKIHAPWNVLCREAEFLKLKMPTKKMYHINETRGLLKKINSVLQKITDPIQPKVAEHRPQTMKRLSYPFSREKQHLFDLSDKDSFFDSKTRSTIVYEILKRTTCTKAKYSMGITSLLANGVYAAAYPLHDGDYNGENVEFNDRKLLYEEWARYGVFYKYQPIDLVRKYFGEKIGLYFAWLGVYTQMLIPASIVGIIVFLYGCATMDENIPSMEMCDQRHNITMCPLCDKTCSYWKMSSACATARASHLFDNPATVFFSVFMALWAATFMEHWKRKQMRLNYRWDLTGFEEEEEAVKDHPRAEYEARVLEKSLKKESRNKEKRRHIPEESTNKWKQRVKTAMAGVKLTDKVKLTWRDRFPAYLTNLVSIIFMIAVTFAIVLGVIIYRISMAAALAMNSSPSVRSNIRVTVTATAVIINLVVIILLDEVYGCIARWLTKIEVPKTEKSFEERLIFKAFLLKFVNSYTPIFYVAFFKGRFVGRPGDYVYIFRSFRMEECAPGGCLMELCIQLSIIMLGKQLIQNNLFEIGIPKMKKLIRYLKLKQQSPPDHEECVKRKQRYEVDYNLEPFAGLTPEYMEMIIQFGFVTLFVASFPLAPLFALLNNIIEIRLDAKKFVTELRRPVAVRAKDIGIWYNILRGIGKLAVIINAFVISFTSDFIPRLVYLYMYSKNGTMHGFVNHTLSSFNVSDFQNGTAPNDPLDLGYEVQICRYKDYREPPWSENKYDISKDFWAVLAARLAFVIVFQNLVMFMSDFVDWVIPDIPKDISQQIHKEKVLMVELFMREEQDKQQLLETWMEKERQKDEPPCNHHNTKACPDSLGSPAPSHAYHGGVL
In short: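 FRT cells coexpressing YFP and TMEM16A, tested with 10 μM test compound. Run like the YFP iodide-influx plate reader assay; iodide influx rate computed from fluorescence.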

[5] = tested on: loperamide-induced constipation in CD1 mice; experiment: Loperamide-induced mouse model of acute constipation; assay type: in vivo; conditions: oral, 1 h before loperamide, 3-h stool
In short: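 CD1 mice aged 8–10 weeks got test compound or vehicle orally 1 h before loperamide 0.3 mg/kg ip. Vehicle was saline with 5% DMSO and 10% Kolliphor HS 15. Mice kept in metabolic cages with free food and water; stool collected for 3 h. Total weight, pellet count and water content (wet vs dry weight) measured. Mean ± SEM; unpaired Student's t-test, P < 0.05.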

mice = conditions: cited from earlier work

T1 sequence (P13569 whole entry): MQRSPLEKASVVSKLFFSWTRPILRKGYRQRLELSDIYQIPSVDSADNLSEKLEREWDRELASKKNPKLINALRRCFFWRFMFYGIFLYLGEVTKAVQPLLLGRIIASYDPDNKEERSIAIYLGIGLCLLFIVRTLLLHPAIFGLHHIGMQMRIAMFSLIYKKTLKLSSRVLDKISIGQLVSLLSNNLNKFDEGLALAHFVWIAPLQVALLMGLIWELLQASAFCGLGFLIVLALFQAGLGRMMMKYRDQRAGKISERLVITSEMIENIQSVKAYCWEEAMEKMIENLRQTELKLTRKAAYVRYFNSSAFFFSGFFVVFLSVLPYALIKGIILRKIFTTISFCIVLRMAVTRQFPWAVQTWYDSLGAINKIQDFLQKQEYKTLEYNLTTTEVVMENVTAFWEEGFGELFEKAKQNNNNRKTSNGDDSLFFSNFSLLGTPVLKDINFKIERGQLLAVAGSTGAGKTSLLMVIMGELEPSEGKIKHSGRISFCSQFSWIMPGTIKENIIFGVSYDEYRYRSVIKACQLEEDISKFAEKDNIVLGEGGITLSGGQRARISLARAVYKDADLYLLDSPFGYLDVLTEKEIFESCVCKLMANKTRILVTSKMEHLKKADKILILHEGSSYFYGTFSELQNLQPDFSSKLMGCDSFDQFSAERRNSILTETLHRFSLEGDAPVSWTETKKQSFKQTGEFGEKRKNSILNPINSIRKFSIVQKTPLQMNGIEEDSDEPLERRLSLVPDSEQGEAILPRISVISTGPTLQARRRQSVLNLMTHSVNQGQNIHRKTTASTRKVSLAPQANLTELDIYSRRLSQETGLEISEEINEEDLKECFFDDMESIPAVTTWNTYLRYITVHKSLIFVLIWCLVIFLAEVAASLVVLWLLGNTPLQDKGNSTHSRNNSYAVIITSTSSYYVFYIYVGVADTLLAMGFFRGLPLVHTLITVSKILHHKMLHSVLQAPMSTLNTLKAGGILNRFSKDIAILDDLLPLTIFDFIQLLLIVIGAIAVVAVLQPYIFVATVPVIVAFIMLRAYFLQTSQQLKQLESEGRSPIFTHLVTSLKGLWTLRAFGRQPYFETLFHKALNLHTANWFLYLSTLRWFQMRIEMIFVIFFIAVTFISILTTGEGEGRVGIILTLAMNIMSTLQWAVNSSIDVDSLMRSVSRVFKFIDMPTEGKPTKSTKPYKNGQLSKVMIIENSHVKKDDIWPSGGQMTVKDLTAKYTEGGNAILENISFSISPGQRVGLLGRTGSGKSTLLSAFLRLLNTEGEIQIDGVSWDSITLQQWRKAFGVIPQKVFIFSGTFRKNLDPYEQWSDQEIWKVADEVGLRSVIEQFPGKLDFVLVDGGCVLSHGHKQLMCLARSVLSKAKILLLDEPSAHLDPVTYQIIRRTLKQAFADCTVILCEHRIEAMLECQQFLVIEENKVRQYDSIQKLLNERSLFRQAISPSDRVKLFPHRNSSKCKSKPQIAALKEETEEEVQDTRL

Compound | CFTR activation activity (in words) (human wild-type CFTR [1]) | also measured
COC(=O)c1ccc([N+](=O)[O-])c(-c2nc3ccccc3n(Cc3ccccc3)c2=O)c1 [1a, Methyl 3-(4-Benzyl-3-oxo-3,4-dihydroquinoxalin-2-yl)-4-nitrobenzoate] | very low activity | 
O=C(O)c1ccc([N+](=O)[O-])c(-c2nc3ccccc3n(Cc3ccccc3)c2=O)c1 [1b, 3-(4-Benzyl-3-oxo-3,4-dihydroquinoxalin-2-yl)-4-nitrobenzoic Acid] | very low activity | 
O=c1c(-c2cccc([N+](=O)[O-])c2)nc2ccccc2n1Cc1ccccc1 [1c, 1-Benzyl-3-(3-nitrophenyl)quinoxalin-2(1H)-one] |  | Potency in nonpermeabilized versus permeabilized CFTR-expressing FRT cells (human wild-type CFTR [2]): similar; Effect on cytoplasmic calcium and ATP-stimulated calcium elevation (cytoplasmic calcium): nor did it elevate cytoplasmic calcium or inhibit the ATP-stimulated elevation in cytoplasmic calcium; Increase in potency compared to 4 (human wild-type CFTR [1]; CFTR activation potency relative to 4): ~10 fold; Compound metabolized [3]: < 40%; Inhibition or activation of calcium-activated chloride channels [4]: neither inhibited nor activated; Effect on cellular cAMP level (cellular cAMP level): did not affect; Inhibition or activation of TMEM16A (TMEM16A): neither inhibited nor activated; Stool weight, pellet number and hydration [5]: fully normalized
O=c1c(-c2ccccc2[N+](=O)[O-])nc2ccccc2n1Cc1ccccc1 [1d, 1-Benzyl-3-(2-nitrophenyl)quinoxalin-2(1H)-one] | reduced activity | 
O=c1c(-c2ccc([N+](=O)[O-])cc2)nc2ccccc2n1Cc1ccccc1 [1e, 1-Benzyl-3-(4-nitrophenyl)quinoxalin-2(1H)-one] | reduced activity | 
O=c1c(-c2ccc(C(F)(F)F)cc2)nc2ccccc2n1Cc1ccccc1 [1f, 1-Benzyl-3-(4-(trifluoromethyl)phenyl)quinoxalin-2(1H)-one] | low activity | 
O=c1c(-c2cccc(Br)c2)nc2ccccc2n1Cc1ccccc1 [1g, 1-Benzyl-3-(3-bromophenyl)quinoxalin-2(1H)-one] | low activity | 
O=c1c(-c2ccccc2)nc2ccccc2n1Cc1ccccc1 [1h, 1-Benzyl-3-phenylquinoxalin-2(1H)-one] | significantly lower activity | 
O=c1c(-c2ccc(F)c([N+](=O)[O-])c2)nc2ccccc2n1Cc1ccccc1 [1i, 1-Benzyl-3-(4-fluoro-3-nitrophenyl)quinoxalin-2(1H)-one] | reduced activity | 
COC(=O)c1ccc(N)c(-c2nc3ccccc3n(Cc3ccccc3)c2=O)c1 [1j, Methyl 4-Amino-3-(4-benzyl-3-oxo-3,4-dihydroquinoxalin-2-yl)-benzoate] | moderately potent | 
Nc1ccc(C(=O)O)cc1-c1nc2ccccc2n(Cc2ccccc2)c1=O [1k, 4-Amino-3-(4-benzyl-3-oxo-3,4-dihydroquinoxalin-2-yl)benzoic Acid] | inactive | 
N#Cc1cccc(-c2nc3ccccc3n(Cc3ccccc3)c2=O)c1 [1l, 3-(4-Benzyl-3-oxo-3,4-dihydroquinoxalin-2-yl)benzonitrile] | greatly reduced activity | 
O=c1c(-c2ccc3nonc3c2)nc2ccccc2n1Cc1ccccc1 [1m, 3-(Benzo[c][1,2,5]oxadiazol-5-yl)-1-benzylquinoxalin-2(1H)-one] | comparable potency to the nitro analog | 
O=c1c(-c2cccc([N+](=O)[O-])c2)nc2cc(Br)ccc2n1Cc1ccccc1 [2f, 1-Benzyl-6-bromo-3-(3-nitrophenyl)quinoxalin-2(1H)-one] | good activity; also recorded: underperforms by nearly an order of magnitude compared to unsubstituted 1c | 
Nc1ccc([N+](=O)[O-])cc1-c1nc2ccccc2n(Cc2ccccc2)c1=O [compound 4] |  | Off-target actions or toxicity (mice; chronic administration in mice): no apparent off-target actions or toxicity; Metabolism (mice): rapid metabolism; Oral bioavailability (mice; mice): minimal oral bioavailability

The next lines start with results.

CFTR activation activity (in words) (human wild-type CFTR [1]) | Compound | also measured
good activity | O=c1c(-c2cccc([N+](=O)[O-])c2)nc2cc(Cl)ccc2n1Cc1ccccc1 [2b, 1-Benzyl-6-chloro-3-(3-nitrophenyl)quinoxalin-2(1H)-one] | 
reduced activity | O=c1c(-c2cccc([N+](=O)[O-])c2)nc2cc(Cl)c(Cl)cc2n1Cc1ccccc1 [2d, 1-Benzyl-6,7-dichloro-3-(3-nitrophenyl)quinoxalin-2(1H)-one] | 
reduced activity | O=c1c(-c2cccc([N+](=O)[O-])c2)nc2cc(F)c(F)cc2n1Cc1ccccc1 [2g, 1-Benzyl-6,7-difluoro-3-(3-nitrophenyl)quinoxalin-2(1H)-one] | 
reduced activity | Cc1cc2nc(-c3cccc([N+](=O)[O-])c3)c(=O)n(Cc3ccccc3)c2cc1C [2i, 1-Benzyl-6,7-dimethyl-3-(3-nitrophenyl)quinoxalin-2(1H)-one] | 
significantly reduced activity | O=c1c(-c2cccc([N+](=O)[O-])c2)nc2ccccc2n1Cc1cccc2ccccc12 [3f, 1-(Naphthalen-1-ylmethyl)-3-(3-nitrophenyl)quinoxalin-2(1H)-one] | 
significantly reduced activity | O=c1c(-c2cccc([N+](=O)[O-])c2)nc2ccccc2n1Cc1ccc2ccccc2c1 [3g, 1-(Naphthalen-2-ylmethyl)-3-(3-nitrophenyl)quinoxalin-2(1H)-one] | 
comparable activity | O=c1c(-c2cccc([N+](=O)[O-])c2)nc2ccccc2n1Cc1ccccn1 [3h, 3-(3-Nitrophenyl)-1-(pyridin-2-ylmethyl)quinoxalin-2(1H)-one] | 
comparable activity | O=c1c(-c2cccc([N+](=O)[O-])c2)nc2ccccc2n1Cc1ccco1 [3i, 1-(Furan-2-ylmethyl)-3-(3-nitrophenyl)quinoxalin-2(1H)-one] | 
comparable activity | O=c1c(-c2cccc([N+](=O)[O-])c2)nc2ccccc2n1Cc1cccs1 [3j, 3-(3-Nitrophenyl)-1-(thiophen-2-ylmethyl)quinoxalin-2(1H)-one] | 
